Test results published in the array DNA melting data of Ke et al. (doi:10.1101/2024.01.08.574731).

Tests used:
[1] = folding enthalpy; higher = less favourable; fluorescence melt of hairpins on a sequencing array, two-state fit; settings: sodium 0.088 M
How it was run: (§1)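 Hairpins were imaged by Cy3 fluorescence on a sequenced MiSeq flow cell with annealed Cy3 and quencher oligos, in 50 mM Na-HEPES pH 8.0, 25 mM NaCl, in 2.5 °C steps up to 60 °C. Bootstrapped two-state fits of normalised signals gave melting temperature and folding enthalpy. Four replicates were combined by inverse variance, and fitted temperatures were raised by 9.35 °C to match UV melts.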

[2] = melting temperature; fluorescence melt of hairpins on a sequencing array, two-state fit, raised by 9.35 °C to match UV melts; settings: sodium 0.088 M
How it was run: as §1

Row | Sequence | folding enthalpy [1] [kcal/mol] | Tm [2] [°C]
1 | GCTTGAGGAAACTCAAGC (((((((....))))))) | -41.9 | 62.8
2 | GCTTGAGGAAACTCAGGC ((.((((....)))).)) | -32.9 | 47.6
3 | GCTTGCCCGAAAGGGAGC (((..(((....)))))) | -14.7 | 48.1
4 | GCTTGCGAAAGCAAAAGC ((((((....)))..))) | -17.8 | 52.8
5 | GCTTGCGAAAGCAGCAGC ((((((....)))..))) | -11.4 | 46.4
6 | GCTTGCGGAAACACAAGC (((((.(....).))))) | -23.6 | 46.8
7 | GCTTGCGGAAACGCAGGC ((.((((....)))).)) | -35.1 | 62.8
8 | GCTTGGCGAAAGCACAGC (((..((....))..))) | -18.2 | 42.2
9 | GCTTGGCGAAAGCATAGC (((..((....))..))) | -20.3 | 46.2
10 | GCTTGGCGAAAGCCAGC (((.(((....)))))) | -14.3 | 59
11 | GCTTGGCGAAAGCCGCGC ((..(((....)))..)) | -15.6 | 57.6
12 | GCTTGGCGAAAGCCTCGC ((..(((....)))..)) | -17.4 | 41.8
13 | GCTTGGCGAAAGCCTGGC ((..(((....)))..)) | -17.4 | 52.3
14 | GCTTGGCGAAAGCTAAGC ((((.((....)).)))) | -30 | 64.7
15 | GCTTGGGGAAACTCAAGC (((((.(....).))))) | -35.8 | 51.3
16 | GCTTGGTCGAAAGACAGC (((..(((....)))))) | -14.8 | 43.2
17 | GCTTGTCGAAAGACAGC (((.(((....)))))) | -19.9 | 52.9
18 | GCTTGTGGAAACACAGGC ((.((((....)))).)) | -27.2 | 52
19 | GCTTGTGGAAACATAAGC ((((.((....)).)))) | -29.9 | 46.8
20 | GCTTTATCGAAAGATAGC (((..(((....)))))) | -12.2 | 31.6
21 | GCTTTCCGAAAGGACAGC (((.(((....))).))) | -35.7 | 49.9
22 | GCTTTCGAAAGAAAGAGC ((((((....)))..))) | -19.7 | 43.5
23 | GCTTTCGAAAGAAAGC ((((((....)))))) | -42.3 | 65.1

Row | Sequence | folding enthalpy [1] [kcal/mol] | Tm [2] [°C]
24 | GCTTTCGAAAGAAATAGC ((((((....)))..))) | -20 | 36.8
25 | GCTTTCGAAAGAATGAGC ((((((....)))..))) | -14.8 | 31.9
26 | GCTTTCGAAAGAATTAGC ((((((....)))..))) | -15.1 | 30.5
27 | GCTTTGAAAAAAGC (((((....))))) | -21.3 | 47.4
28 | GCTTTGCGAAAGCAAGGC ((.((((....)))).)) | -21.3 | 62.1
29 | GCTTTGCGAAAGCATAGC (((.(((....))).))) | -47.2 | 53.2
30 | GCTTTGCGAAAGCCATGC ((.(.((....)).).)) | -11.6 | 31.3
31 | GCTTTGCGAAAGCTAAGC ((((.((....)).)))) | -28.8 | 62.7
32 | GCTTTGCGAAAGCTCAGC (((..((....))..))) | -14.4 | 44.3
33 | GCTTTGCGAAAGCTGAGC (((..((....))..))) | -15.2 | 56.8
34 | GCTTTGGGAAACCAAAGC (((((((....))))))) | -47.1 | 65
35 | GCTTTGGGAAACCAGAGC (((.(((....))).))) | -27 | 48
36 | GCTTTTGGAAACGAAAGC (((((.(....).))))) | -39 | 47.2
37 | GGAAAACGAAAGTTATCC (((.(((....))).))) | -29.6 | 37
38 | GGAAAACGAAAGTTGTCC (((.(((....))).))) | -26.1 | 44.6
39 | GGAAAATCGAAAGATTCC (((..(((....)))))) | -7.3 | 29.1
40 | GGAAACCGAAAGGTCTCC (((.(((....))).))) | -27.5 | 44.8
41 | GGAAACCGAAAGGTTCC (((.(((....)))))) | -18.8 | 51.9
42 | GGAAACGAAAGTTCCTCC ((((((....)))..))) | -18.3 | 44.1
43 | GGAAACGAAAGTTGCTCC ((((((....)))..))) | -12.8 | 27.1
44 | GGAAACGAAAGTTTCC ((((((....)))))) | -34.6 | 63.3
45 | GGAAACGAAAGTTTCTCC ((((((....)))..))) | -13.8 | 45.9
46 | GGAAACGGAAACGCTTCC ((((.((....)).)))) | -34.1 | 43.4

Row | Sequence | folding enthalpy [1] [kcal/mol] | Tm [2] [°C]
47 | GGAAACGGAAACGTTCCC ((.((((....)))).)) | -23.1 | 45.1
48 | GGAAAGCGAAAGCTCTCC (((.(((....))).))) | -22.8 | 44
49 | GGAAAGTCGAAAGACTCC (((..(((....)))))) | -15.6 | 33.7
50 | GGAAATCCGAAAGGATCC (((..(((....)))))) | -13.1 | 35.4
51 | GGAAATCGAAAGATGTCC (((.(((....))).))) | -29 | 40.9
52 | GGAACACGAAAGTGCTCC (((.(((....))).))) | -40.7 | 50.2
53 | GGAACACGAAAGTGTCC (((.(((....)))))) | -23.5 | 52
54 | GGAACAGCGAAAGCTTCC (((..(((....)))))) | -18.4 | 35.5
55 | GGAACCCGAAAGGGGTCC (((.(((....))).))) | -30.4 | 68.2
56 | GGAACCGAAAGGTAATCC ((((((....)))..))) | -9.87 | 26.8
57 | GGAACCGAAAGGTACTCC ((((((....)))..))) | -12.6 | 33.3
58 | GGAACCGAAAGGTGTTCC ((((((....)))..))) | -17.6 | 40.5
59 | GGAACGACGAAAGTCTCC (((..(((....)))))) | -10.9 | 27.6
60 | GGAACGGGAAACCGCTCC (((.(((....))).))) | -28.1 | 48.7
61 | GGAACTCGAAAGAGGTCC (((.(((....))).))) | -39 | 60
62 | GGAAGACGAAAGTCTCC (((.(((....)))))) | -20.9 | 52.3
63 | GGAAGAGCGAAAGCTTCC (((..(((....)))))) | -16.1 | 43.8
64 | GGAAGCGAAAGCTAATCC ((((((....)))..))) | -12 | 26.7
65 | GGAAGCGAAAGCTCCTCC ((((((....)))..))) | -16.8 | 51.3
66 | GGAAGCGAAAGCTCTCC ((((((....))).))) | -16.2 | 43.5
67 | GGAAGCGAAAGCTGTTCC ((((((....)))..))) | -12.1 | 36.5
68 | GGAAGCGAAAGCTTGTCC ((((((....)))..))) | -10.3 | 35.8
69 | GGAAGCGCGAAAGCGTCC (((..(((....)))))) | -9.67 | 37.3

Row | Sequence | folding enthalpy [1] [kcal/mol] | Tm [2] [°C]
70 | GGAAGCGGAAACGCCTCC (((.(((....))).))) | -20 | 45.6
71 | GGAAGGCCGAAAGGCTCC (((..(((....)))))) | -11.9 | 34.6
72 | GGAAGGGGAAACCCCTCC (((.(((....))).))) | -21.1 | 45
73 | GGAAGGGGAAACCCTCCC ((.((((....)))).)) | -21 | 41.1
74 | GGAAGGGGAAACCCTTCC (((((((....))))))) | -35.1 | 64.4
75 | GGAAGGGGAAACCTTTCC ((((.((....)).)))) | -23.4 | 43.3
76 | GGAAGTGGAAACGCTTCC (((((.(....).))))) | -41.7 | 50.8
77 | GGAATCCGAAAGGAATCC (((.(((....))).))) | -31.2 | 48.7
78 | GGAATCCGAAAGGAGTCC (((.(((....))).))) | -42.5 | 55.8
79 | GGAATCGAAAGATCCTCC ((((((....)))..))) | -21.4 | 42.7
80 | GGAATCGGAAACGGTTTC (.((.((....)).)).) | -26.3 | 32.4
81 | GGAATGCGAAAGCACTCC (((.(((....))).))) | -23.6 | 48.3
82 | GGAATGGAAACATTCC ((((((....)))))) | -44.9 | 53.1
83 | GGAATGGGAAACCATTTC (.(((((....))))).) | -34.4 | 42.2
84 | GGAATTGGAAACGATTCC (((((.(....).))))) | -34.4 | 45.6
85 | GGACAAGGAAACCTGTCC (((((.(....).))))) | -31.4 | 47.2
86 | GGACACCGAAAGGTCTCC (((.(((....))).))) | -23.8 | 40
87 | GGACACCGAAAGGTTCC (((.(((....)))))) | -25.6 | 48.6
88 | GGACACGAAAGTGAATCC ((((((....)))..))) | -15.9 | 32.9
89 | GGACACGAAAGTGGGTCC ((((((....)))..))) | -19.9 | 48.7
90 | GGACACGGAAACATGTCC (((((.(....).))))) | -33 | 44
91 | GGACACGGAAACGTGCCC ((.((((....)))).)) | -27.9 | 54.5
